# Measurements collected from several papers.
# FGFR3: Fibroblast growth factor receptor 3 (FGFR3, Homo sapiens, UniProt P22607)
# FGFR3 K650E: Fibroblast growth factor receptor 3 (FGFR3, Homo sapiens, UniProt P22607, K650E)
# FGFR3 G697C: Fibroblast growth factor receptor 3 (FGFR3, Homo sapiens, UniProt P22607, G697C)
Compound,target,observed,mode,technique,tested at,endpoint,result
COc1cc(Cl)c(C(=O)N[C@@H](CN[C@H]2CC[C@@H](N)CC2)Cc2ccc(C#N)cc2)cc1-c1ccc(CN[C@H](C)c2ccc(C)cc2)o1,FGFR3,enzyme activity,inhibitor,,1 µM,remaining activity,85%
CCCOc1ccc(OC)c(F)c1C(=O)c1ccc(C(=O)N[C@@H]2CNC[C@H]2NC(=O)c2ccc3[nH]ncc3c2)cc1,FGFR3,enzyme activity,inhibitor,,10 µM,remaining activity,47%
Cc1cc(NC(=O)c2cccc3cc(-c4cccc5[nH]nc(N)c45)ccc23)ccc1F,FGFR3,enzyme activity,inhibitor,,0.1 µM,activity vs control,98%
O=c1nc(-c2ccccn2)sc2ccccc12,FGFR3,cell-free assay,,competition with immobilised ligand,1 µM,remaining binding,83%
O=C1Nc2ccc(Cl)cc2C1=Cc1cc(Cl)c(O)c(Cl)c1,FGFR3,cell-free assay,,,0.5 µM,remaining signal,94%
CS(=O)(=O)Nc1cccc(-c2csc(NC(=O)CSc3nc4nccnc4c(=O)n3CCc3ccccc3)n2)c1,FGFR3,enzyme activity,inhibitor,,10 µM,inhibition,-15%
C[C@H](c1cccc(C#N)c1)n1cc(Cl)cc(C(N)=O)c1=N,FGFR3,cell-free assay,,competition with immobilised ligand,1 µM,remaining binding,88%
COc1cc2ncnc(Nc3ccc(Oc4ccccc4)c(C)c3C)c2cc1OC,FGFR3 K650E,enzyme activity,inhibitor,,1 µM,inhibition,3%
CC/C(=N\NC(=O)NCc1cccc(O)c1)c1ccc(O)c(C)c1O,FGFR3,enzyme activity,inhibitor,,0.1 µM,inhibition,2.2%
Cc1ccc(NC(=O)c2ccc(C)c(C(F)(F)F)c2)cc1C#Cc1nn(C2CCC(O)CC2)c2ncnc(N)c12 (stereo not drawn),FGFR3,cell-free assay,,,10 µM,remaining signal,3%
Cc1nccc(COC(=O)N2C[C@@H]3[C@@H](CNC(=O)c4ccc5[nH]nnc5c4)[C@@H]3C2)n1,FGFR3,cell-free assay,,competition with immobilised ligand,1 µM,remaining binding,93%
COc1cc2nccc(Oc3ccc(NC(=O)c4c5n(n(-c6ccc(F)cc6)c4=O)CCCC5)cc3)c2cc1OC,FGFR3,enzyme activity,inhibitor,,0.1 µM,inhibition,-4%
CN(C)C(=O)Cn1cc(-c2nc(C3(c4ccc(-c5cnc(N)nc5)cc4)CC3)no2)cn1,FGFR3,cell-free assay,,competition with immobilised ligand,1 µM,remaining binding,100%
COc1cc2ncnc(Nc3ccc(Oc4ccccc4)cc3C)c2cc1OC,FGFR3 K650E,enzyme activity,inhibitor,,1 µM,inhibition,0%
CCN(CC)CCNC(=O)c1c(C)[nH]c(/C=C2\C(=O)Nc3ccc(F)cc32)c1C,FGFR3,enzyme activity,inhibitor,,0.3 µM,inhibition,61%
N#Cc1ccc(Nc2ccc3[nH]c(=O)[nH]c3c2)c(Cl)c1,FGFR3,cell-free assay,,competition with immobilised ligand,1 µM,remaining binding,100%
O=C(Nc1cnn(-c2csc(C(=O)NC3COC3)c2)c1)Nc1ccccc1Cl,FGFR3,enzyme activity,inhibitor,,5 µM,remaining activity,97.8%
Cc1ccc(Nc2nccc(N(C)c3ccc4c(C)n(C)nc4c3)n2)cc1S(N)(=O)=O,FGFR3,enzyme activity,inhibitor,,0.3 µM,inhibition,66%
Nc1ncnc2occ(-c3ccc(NC(=O)Nc4cc(C(F)(F)F)ccc4F)cc3)c12,FGFR3 G697C,cell-free assay,,,20 µM,remaining signal,1.1%
CS(=O)(=O)N1CCCC(NC(=O)[C@H](CCC2CCCCC2)NC(=O)c2ccc(CNc3ncnc4c3nnn4-c3ccccc3)cc2)C1 (stereo partly drawn),FGFR3,cell-free assay,,competition with immobilised ligand,0.1 µM,remaining binding,100%
CC(C)(C)c1nc2c(s1)c1nc(N)ncc1c1ccc(NS(=O)(=O)c3c(F)cccc3F)c(F)c12,FGFR3,enzyme activity,inhibitor,radiometric,1 µM,remaining activity,91%
CNCc1ccc(-c2cc(-c3nc(-c4ccc(S(=O)(=O)C(C)C)cc4)cnc3N)on2)cc1,FGFR3,enzyme activity,inhibitor,,0.4 µM,inhibition,0%
COc1cc2ncnc(Nc3ccc(F)c(Cl)c3)c2cc1OCCCN1CCOCC1,FGFR3,cell-free assay,,,0.5 µM,remaining signal,79.3%
C[C@H](c1ccnc(Nc2nc3ccc(-c4cc(N(C)C)ncn4)cc3[nH]2)c1)N1CCN(C(=O)CC(F)(F)F)CC1,FGFR3 G697C,cell-free assay,,competition with immobilised ligand,0.1 µM,remaining binding,100%
CCN(CC)c1ccc(C2=NNC(=O)CC2C)cc1[N+](=O)[O-] (stereo not drawn),FGFR3,enzyme activity,inhibitor,,10 µM,remaining activity,93%
O=C1NC(=O)c2cc(Nc3ccc(F)cc3)c(Nc3ccc(F)cc3)cc21,FGFR3,cell-free assay,,,0.5 µM,remaining signal,99.7%
CCCS(=O)(=O)Nc1ccc(F)c(C(=O)c2c[nH]c3ncc(-c4ccc(Cl)cc4)cc23)c1F,FGFR3,enzyme activity,inhibitor,,1 µM,inhibition,< 10%
C=CC(=O)Nc1cc(Nc2nccc(Nc3cc(Cl)c(F)cc3C(C)(C)O)n2)c(OC)cc1N1CC[C@@H](N(C)C)C1,FGFR3,enzyme activity,inhibitor,,1 µM,inhibition,4%
CC1=C(C#N)[C@@H](c2ccc3[nH]nc(C)c3c2)C(C#N)=C(c2ccc(Cl)cc2)N1,FGFR3 G697C,cell-free assay,,competition with immobilised ligand,1 µM,remaining binding,100%
Cc1ccc(C(=O)Nc2ccc(CN3CCN(C)CC3)c(C(F)(F)F)c2)cc1C#Cc1cnc2cccnn12,FGFR3,cell-free assay,,,23.5 nM,remaining signal,62%
